ChEMBL document CHEMBL4014311, “Discovery of a Hepatitis C Virus NS5B Replicase Palm Site Allosteric Inhibitor (BMS-929075) Advanced to Phase 1 Clinical Studies” (J Med Chem, 2017)
Calls of active or inactive are those of the source. No cut-off for these calls is given here.

Tests used:
[1] = Membrane permeability at pH 7.4 by PAMPA; assay type: physicochemical; settings: read-out: permeability
Cytochrome P450 2C8 = molecular target: T1, Cytochrome P450 2C8 (Homo sapiens, UniProt P10632); assay: Inhibition of microsomal CYP2C8 (unknown origin); assay type: ADME
T1 sequence (P10632 whole entry): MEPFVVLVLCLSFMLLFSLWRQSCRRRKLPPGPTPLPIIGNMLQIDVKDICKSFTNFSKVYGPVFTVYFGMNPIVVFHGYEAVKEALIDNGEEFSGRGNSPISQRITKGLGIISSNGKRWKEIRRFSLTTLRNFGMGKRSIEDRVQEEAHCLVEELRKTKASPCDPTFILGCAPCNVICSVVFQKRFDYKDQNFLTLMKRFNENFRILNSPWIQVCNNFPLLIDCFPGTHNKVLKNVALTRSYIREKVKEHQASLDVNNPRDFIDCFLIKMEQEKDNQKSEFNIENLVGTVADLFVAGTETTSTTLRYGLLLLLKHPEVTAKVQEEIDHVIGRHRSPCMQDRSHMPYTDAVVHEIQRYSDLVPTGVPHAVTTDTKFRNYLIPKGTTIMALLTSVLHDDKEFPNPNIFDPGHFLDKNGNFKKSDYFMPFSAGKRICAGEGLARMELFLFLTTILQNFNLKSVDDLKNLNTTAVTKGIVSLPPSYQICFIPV

[2] = Half life in dog liver microsomes; assay type: ADME, Canis lupus familiaris, microsome
[3] = Half life in monkey liver microsomes; assay type: ADME, Macaca mulatta, microsome; settings: rhesus monkey
[4] = molecular target: T2, Nuclear receptor subfamily 1 group I member 2 (Homo sapiens, UniProt O75469); assay: Transactivation of PXR (unknown origin); assay type: ADME
T2 sequence (O75469 whole entry): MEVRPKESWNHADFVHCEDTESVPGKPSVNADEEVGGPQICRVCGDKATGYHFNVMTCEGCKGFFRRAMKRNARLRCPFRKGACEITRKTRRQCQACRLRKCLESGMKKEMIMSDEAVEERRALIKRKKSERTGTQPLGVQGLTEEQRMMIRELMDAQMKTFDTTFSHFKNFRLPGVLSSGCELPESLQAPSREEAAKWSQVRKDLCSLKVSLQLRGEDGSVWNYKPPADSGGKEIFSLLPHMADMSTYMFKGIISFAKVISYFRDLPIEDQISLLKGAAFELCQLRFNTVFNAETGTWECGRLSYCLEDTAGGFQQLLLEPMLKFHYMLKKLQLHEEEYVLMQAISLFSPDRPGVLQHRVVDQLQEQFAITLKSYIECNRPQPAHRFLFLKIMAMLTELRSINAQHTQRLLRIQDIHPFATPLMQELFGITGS

[5] = Ratio of plasma concentration in human at 25 mg/day administered as single dose to EC50 for HCV genotype 1b NS5B C316N mutant infected in human HuH7 cells
Procedure, shortened: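 Randomized, double-blind, placebo-controlled Phase I single ascending dose study in healthy volunteers. Single oral dose of an amorphous solid dispersion formulation with 30% drug loading, at doses up to 400 mg. Human plasma exposure was measured and set against the replicon EC50.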

[6] = Ratio of plasma concentration in human at 25 mg up to 14 days to EC50 for HCV genotype 1b NS5B C316N mutant infected in human HuH7 cells
Procedure, shortened: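 Randomized, double-blind, placebo-controlled Phase I multiple ascending dose study in healthy volunteers. Oral amorphous solid dispersion formulation, 30% drug loading, given daily for 14 days at doses up to 400 mg/day. Human plasma exposure was measured and set against the replicon EC50.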

[7] = Drug uptake in Sprague-Dawley rat liver at 6 mg/kg, po administered via gavage after 24 hrs by LC/MS/MS analysis; assay type: ADME, organism-based; settings: read-out: Drug uptake
Procedure, shortened: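 Fasted rats were dosed orally in 90:10 PEG-400/ethanol; 6 h livers came from satellite animals. In the screening variant, n = 2 and plasma was taken to 6 h with livers at the terminal point. Livers were rinsed, blotted, weighed and homogenized in 2 volumes of 80% acetonitrile in HBSS per gram, then centrifuged. Supernatant and plasma were analysed by LC/MS/MS.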

[8] = Ratio of drug uptake in Sprague-Dawley rat liver to plasma at 6 mg/kg, po administered via gavage after 24 hrs by LC/MS/MS analysis; assay type: ADME, organism-based
Procedure, shortened: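 Rats fasted overnight, then dosed by gavage at 6 mg/kg in 90:10 PEG-400/ethanol (v/v). Plasma sampled serially from cannula into EDTA tubes predose and at 15, 30, 45, 60 min and 2, 4, 6, 8, 24 h; n = 3. Livers removed at 6 h (satellite animals) and 24 h, homogenized in 80% acetonitrile/HBSS, assayed by LC/MS/MS. Tmax taken directly from observed data.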

[9] = Oral bioavailability in Sprague-Dawley rat at 6 mg/kg by LC/MS/MS analysis; assay type: ADME, organism-based; settings: in vivo
Procedure, shortened: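 Rats were fasted overnight with free access to water, then dosed by gastric gavage with an […] solution in 90:10 PEG-400/ethanol (v/v), n = 3 per group. EDTA plasma was sampled predose and at 15, 30, 45, 60 min and 2, 4, 6, 8, 24 h, then assayed by LC/MS/MS. Parameters come from noncompartmental analysis: Cmax observed directly, AUC by linear/log trapezoidal summation, F as dose-normalized PO/IV AUC ratio.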

Hepatitis C virus [10] = assay: Antiviral activity against HCV genotype 4a infected in human HuH7 cells after 3 days by luciferase reporter assay; assay type: functional, cell-based, Hepacivirus hominis; settings: Huh-7, 72 h
[11] = Cytotoxicity against primary human hepatocytes; assay type: cell-based, Hepatocyte
Hepatitis C virus [12] = assay: Antiviral activity against HCV genotype 1b infected in human HuH7 cells co-treated with daclatasvir/asunaprevir after 3 days by luciferase reporter assay; assay type: functional, cell-based; settings: Hepacivirus hominis
[13] = Effective permeability across apical to basolateral side in human Caco2 cells; assay type: ADME, cell-based; settings: Caco-2, read-out: Peff
[14] = Cmax in Sprague-Dawley rat at 6 mg/kg, po administered via gavage using docusate sodium/methocel/water formulation by LC/MS/MS analysis; assay type: ADME, organism-based; set-up: dose 6 mg/kg, route oral; settings: in vivo
Procedure, shortened: (§1)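 Rats were fasted overnight and gavaged with a suspension of spray-dried dispersion (10% w/w drug loading in 0.02:0.5:99.48 docusate/methocel/water), n = 3 per group. Serial EDTA plasma was taken predose to 24 h and assayed by LC/MS/MS. Analysis was noncompartmental: Cmax observed, AUC by linear/log trapezoids, F from dose-normalized PO versus IV AUC.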

[15] = Tmax in Sprague-Dawley rat at 6 mg/kg, po administered via gavage using docusate sodium/methocel/water formulation by LC/MS/MS analysis; assay type: ADME, organism-based; settings: in vivo
Procedure, shortened: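 Fasted rats gavaged at 6 mg/kg with a spray-dried dispersion suspension (10% w/w drug loading in 0.02:0.5:99.48 docusate/methocel/water). Serial plasma samples predose and at 15, 30, 45, 60 min and 2, 4, 6, 8, 24 h; n = 3. Plasma analyzed by LC/MS/MS. Tmax read directly from observed concentrations.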

[16] = molecular target: Voltage-gated inwardly rectifying potassium channel KCNH2 (Homo sapiens, UniProt Q12809); assay: Inhibition of human ERG by patch clamp assay
[17] = molecular target: Sodium channel protein type 5 subunit alpha (Homo sapiens, UniProt Q14524); assay: Inhibition of Nav1.5 (unknown origin)
[18] = Oral bioavailability in Sprague-Dawley rat at 6 mg/kg using docusate sodium/methocel/water formulation by LC/MS/MS analysis; assay type: ADME, organism-based; settings: in vivo; procedure, shortened: as §1

Chain of Sodium channel protein type 5 subunit alpha (Q14524 whole entry): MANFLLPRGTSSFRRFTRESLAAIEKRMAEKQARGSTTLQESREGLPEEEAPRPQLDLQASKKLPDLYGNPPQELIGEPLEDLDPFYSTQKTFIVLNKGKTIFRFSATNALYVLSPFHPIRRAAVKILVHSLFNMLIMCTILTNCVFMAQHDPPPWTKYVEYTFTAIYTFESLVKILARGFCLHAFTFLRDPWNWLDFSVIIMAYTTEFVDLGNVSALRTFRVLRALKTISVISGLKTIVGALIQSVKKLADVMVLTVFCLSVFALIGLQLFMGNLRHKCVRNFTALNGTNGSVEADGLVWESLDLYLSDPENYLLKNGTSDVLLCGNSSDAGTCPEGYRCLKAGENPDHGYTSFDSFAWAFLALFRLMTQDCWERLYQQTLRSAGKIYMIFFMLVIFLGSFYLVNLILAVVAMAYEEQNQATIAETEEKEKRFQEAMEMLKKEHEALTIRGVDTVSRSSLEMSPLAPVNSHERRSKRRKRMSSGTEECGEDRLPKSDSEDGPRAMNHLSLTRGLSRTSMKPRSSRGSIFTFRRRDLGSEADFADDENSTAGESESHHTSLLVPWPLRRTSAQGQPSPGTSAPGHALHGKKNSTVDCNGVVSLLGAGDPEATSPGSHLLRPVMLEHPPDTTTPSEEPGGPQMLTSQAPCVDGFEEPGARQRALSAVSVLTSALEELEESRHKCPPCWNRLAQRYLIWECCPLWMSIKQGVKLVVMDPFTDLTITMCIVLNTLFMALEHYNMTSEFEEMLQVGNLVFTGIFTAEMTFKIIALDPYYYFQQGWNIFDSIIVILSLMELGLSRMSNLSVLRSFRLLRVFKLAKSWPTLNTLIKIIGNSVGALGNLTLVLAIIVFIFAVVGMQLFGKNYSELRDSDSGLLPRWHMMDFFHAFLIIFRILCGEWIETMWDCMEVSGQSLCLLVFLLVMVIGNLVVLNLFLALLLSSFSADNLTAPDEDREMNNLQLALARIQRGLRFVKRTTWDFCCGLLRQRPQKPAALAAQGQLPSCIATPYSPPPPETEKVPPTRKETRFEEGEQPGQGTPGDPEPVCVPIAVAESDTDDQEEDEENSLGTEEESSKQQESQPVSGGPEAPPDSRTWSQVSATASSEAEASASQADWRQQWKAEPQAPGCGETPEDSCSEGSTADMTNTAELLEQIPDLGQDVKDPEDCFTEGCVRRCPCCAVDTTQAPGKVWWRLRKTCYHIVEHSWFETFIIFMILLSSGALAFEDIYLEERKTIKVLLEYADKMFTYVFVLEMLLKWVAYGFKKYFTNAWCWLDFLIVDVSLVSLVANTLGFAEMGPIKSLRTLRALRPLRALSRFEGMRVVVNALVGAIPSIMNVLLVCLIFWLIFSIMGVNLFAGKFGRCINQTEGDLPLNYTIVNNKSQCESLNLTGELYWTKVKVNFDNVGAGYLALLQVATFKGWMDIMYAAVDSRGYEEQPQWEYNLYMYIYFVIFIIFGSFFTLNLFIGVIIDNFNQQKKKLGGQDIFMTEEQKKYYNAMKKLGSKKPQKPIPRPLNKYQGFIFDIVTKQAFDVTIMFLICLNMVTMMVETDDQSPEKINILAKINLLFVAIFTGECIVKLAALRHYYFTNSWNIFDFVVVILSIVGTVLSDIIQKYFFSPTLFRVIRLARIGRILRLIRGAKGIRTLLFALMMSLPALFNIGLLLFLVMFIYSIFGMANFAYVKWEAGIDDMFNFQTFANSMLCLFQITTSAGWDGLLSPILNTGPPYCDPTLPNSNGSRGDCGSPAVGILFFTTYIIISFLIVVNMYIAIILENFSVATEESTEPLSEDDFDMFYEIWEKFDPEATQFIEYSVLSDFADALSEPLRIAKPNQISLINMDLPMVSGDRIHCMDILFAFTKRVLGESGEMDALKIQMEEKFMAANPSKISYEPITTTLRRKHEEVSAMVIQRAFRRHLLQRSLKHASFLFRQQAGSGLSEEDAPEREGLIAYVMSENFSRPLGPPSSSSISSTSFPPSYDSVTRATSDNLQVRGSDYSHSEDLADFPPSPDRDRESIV
Chain of Voltage-gated inwardly rectifying potassium channel KCNH2 (Q12809 whole entry): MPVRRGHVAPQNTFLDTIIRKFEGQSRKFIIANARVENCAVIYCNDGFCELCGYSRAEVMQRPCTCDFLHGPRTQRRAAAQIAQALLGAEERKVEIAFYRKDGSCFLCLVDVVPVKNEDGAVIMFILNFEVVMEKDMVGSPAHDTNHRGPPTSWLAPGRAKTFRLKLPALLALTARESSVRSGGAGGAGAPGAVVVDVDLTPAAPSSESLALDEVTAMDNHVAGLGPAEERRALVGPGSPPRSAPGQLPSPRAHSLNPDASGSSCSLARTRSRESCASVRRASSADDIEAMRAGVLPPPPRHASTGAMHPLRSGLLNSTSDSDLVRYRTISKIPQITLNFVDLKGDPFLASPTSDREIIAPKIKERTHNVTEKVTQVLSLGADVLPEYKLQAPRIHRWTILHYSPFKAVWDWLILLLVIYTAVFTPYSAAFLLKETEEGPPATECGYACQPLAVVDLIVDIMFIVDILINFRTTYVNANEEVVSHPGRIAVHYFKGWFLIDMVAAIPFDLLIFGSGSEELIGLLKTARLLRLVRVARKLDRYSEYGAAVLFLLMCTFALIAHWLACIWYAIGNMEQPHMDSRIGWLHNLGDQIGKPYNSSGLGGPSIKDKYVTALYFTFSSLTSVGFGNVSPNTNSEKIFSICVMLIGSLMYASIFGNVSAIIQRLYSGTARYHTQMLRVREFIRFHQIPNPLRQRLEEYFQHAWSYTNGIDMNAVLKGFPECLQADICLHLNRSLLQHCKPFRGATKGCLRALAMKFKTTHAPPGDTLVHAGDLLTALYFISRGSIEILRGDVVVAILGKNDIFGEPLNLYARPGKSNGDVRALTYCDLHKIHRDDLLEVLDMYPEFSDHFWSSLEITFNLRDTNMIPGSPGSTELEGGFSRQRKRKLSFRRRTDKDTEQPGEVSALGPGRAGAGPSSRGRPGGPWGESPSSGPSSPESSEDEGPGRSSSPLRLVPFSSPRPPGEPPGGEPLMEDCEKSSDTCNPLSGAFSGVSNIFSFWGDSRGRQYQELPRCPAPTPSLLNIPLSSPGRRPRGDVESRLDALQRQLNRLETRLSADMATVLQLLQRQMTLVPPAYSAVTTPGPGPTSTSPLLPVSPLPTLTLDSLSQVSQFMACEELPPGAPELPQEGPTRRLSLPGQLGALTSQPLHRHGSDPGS

## CNC(=O)c1c(-c2ccc(F)cc2)oc2ccc(-c3cc(C(=O)NC4(c5ncccn5)CC4)ccc3C)c(F)c12 [BMS-929075]
[1]
  Papp: 97.2 ×10⁻⁶ cm/s
Cytochrome P450 2C8
  IC50: 6.7 µM
[2]
  half-life: > 2 h
[3]
  half-life: > 2 h
[4]
  EC50: > 50 µM
[5]
  Ratio: 10
[6]
  Ratio: 10
[7]
  concentration at 24 h: 1.12 µM
[8]
  Kp at 24 h: 1.6
[9]
  bioavailability: 48%
Hepatitis C virus [10]
  EC50: 0.003 µM
[11]
  CC50: > 50 µM
Hepatitis C virus [12]
  Activity: Active
[13]
  Papp A→B: > 10 ×10⁻⁶ cm/s
[14]
  Cmax: 14.7 µM
[15]
  Tmax: 4 h
[16]
  IC50: 18 µM
[17]
  inhibition (INH): Not Active
[18]
  bioavailability: > 100%
